# Bioassay records: PubChem, several laboratories
# TAAR1 agonist – agonists of human TAAR1 | Q96RJ0 | CHO RD-HGA16 TAAR1, Fluo-8 calcium fluorescence; vehicle wells 0%, saturating PEA agonist 100% | activation, % at 3 µM | 360,000 compounds, 0.99% hits;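 active = activation above the mean activation of all test compounds in the run plus 3 SD, cut at about 38% in these data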
# Target sequence (Q96RJ0 whole entry, looked up): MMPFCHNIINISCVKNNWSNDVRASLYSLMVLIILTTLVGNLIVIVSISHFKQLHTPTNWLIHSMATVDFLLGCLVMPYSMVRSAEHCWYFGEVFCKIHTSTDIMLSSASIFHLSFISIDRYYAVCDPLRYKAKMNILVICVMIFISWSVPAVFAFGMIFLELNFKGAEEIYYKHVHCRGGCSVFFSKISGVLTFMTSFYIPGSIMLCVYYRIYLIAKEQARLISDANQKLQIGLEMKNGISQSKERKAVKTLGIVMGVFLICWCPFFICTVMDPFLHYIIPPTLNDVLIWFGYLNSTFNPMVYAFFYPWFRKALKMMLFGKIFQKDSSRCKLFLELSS
#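 System: CHO-derived RD-HGA16 cells with stable Gα16 and human TAAR1. Times: 17-24 h plating, Fluo-8 75 min 37 °C, 30 min RT. Measured by: calcium-sensitive Fluo-8 signal, excitation 470-495, emission 515-575 nm. Read-out basis: % activation relative to PEA EC100 response. Control set: DMSO and PEA EC100. Repeats: no replicates (n 1).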
# TAAR1 antag – human TAAR1 antagonism. 360,000 compounds, 1.5% hits. CHO RD-HGA16 TAAR1, Fluo-8 calcium fluorescence, antagonist. inhibition, % at 3 µM. Q96RJ0;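 active = inhibition above a per-plate cutoff, the mean inhibition of test compounds on that plate plus 3 SD, cut at about 49% in these data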;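 note: 0% = DMSO plus EC80 beta-PEA response and 100% = DMSO alone without agonist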
#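 Test system – hTAAR1-expressing CHO RD-HGA16 cells, Gα16-coupled · Also added – β-PEA at EC80 concentration, post-compound challenge · Compound – 3 µM, single point · Incubation – dye loading 75 min at 37 °C, then 30 min room temperature · Measured by – Fluo-8 intracellular calcium dye fluorescence, real-time kinetic reads · Benchmarks – vehicle and agonist controls · Replicates – singlicate, one well per test compound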
# LANA-H2A inh – blocks KSHV LANA binding to histone H2A/H2B; cell-free LANA-H2A/H2B peptide, fluorescence polarization; AID 2629; 320,000 compounds, 0.6% hits; Q9QR71; inhibition, % (no concentration beside the values); in the data active = inhibition mostly above about 10%, no sharp cut-off; inactive = mostly below about 6.7%
# TRPML3 agonist – human mucolipin-3 channel agonism; HEK293 TRPML3-YFP, Fluo-8 calcium fluorescence; 100% = the carbachol control signal; 220,000 compounds, 0.29% hits; AID 1448; activation, % at 3 µM; Q8TDD5;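 active = activation above its plate's cutoff, the mean activation of the plate's test wells plus 3 SD, cut at about 12% in these data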;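 note: 0% = DMSO only wells and 100% = carbachol wells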
#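 system = HEK293 cells stably carrying human TRPML3-YFP | doses = one concentration, 3 µM nominal, 0.3% DMSO | timing = dye loading 1 h 37 °C then 30 min ambient, 125 s read | detection = Fluo-8 calcium dye fluorescence, ex 470-495, em 515-575 nm | benchmarks = high control carbachol 87 µM, low control DMSO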
# zfTRPN1 agonist – agonists of zebrafish TRPN1 channel; activation, % at 3 µM; AID 1424; 220,000 compounds, 0.18% hits; HEK293 zebrafish TRPN1-YFP, Fluo-8 calcium fluorescence; 100% = response to 87 µM carbachol;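 active = activation above its plate's cutoff, the mean activation of test wells on that plate plus 3 SD, cut at about 19% in these data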;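 note: 0% = DMSO alone and 100% = 87 µM carbachol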
#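 Assay system: Zebrafish TRPN1-YFP in HEK293 cells | Incubation: Dye loading 1 h at 37 °C, then 30 min room temperature | Measured by: Kinetic Fluo-8 fluorescence, ex 470-495, em 515-575 nm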
# GPR7 antag – blocks human GPR7 receptor signaling; GPR7-expressing cells, fluorescence antagonist assay; inhibition, % at 4.4 µM; 290,000 compounds, 1.1% hits; AID 1861; in the data active = inhibition above about 16%, passing the limit was not always enough;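 note: cells stimulated with the agonist NPW; 0% = agonist with vehicle and 100% = vehicle without agonist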
# Target sequence (P48145 whole entry, looked up): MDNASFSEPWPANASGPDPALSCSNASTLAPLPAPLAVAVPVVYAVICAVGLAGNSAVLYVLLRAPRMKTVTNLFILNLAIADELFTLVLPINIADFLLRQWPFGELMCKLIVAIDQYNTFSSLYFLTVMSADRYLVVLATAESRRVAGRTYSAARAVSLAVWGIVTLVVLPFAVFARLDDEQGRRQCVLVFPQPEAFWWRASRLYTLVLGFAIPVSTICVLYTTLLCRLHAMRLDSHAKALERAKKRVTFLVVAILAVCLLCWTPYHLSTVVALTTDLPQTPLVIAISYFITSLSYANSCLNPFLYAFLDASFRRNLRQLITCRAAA
# TAAR1 ag confirm – human TAAR1 agonism, confirmed; 2,400 compounds, 82% hits; shares compounds with TAAR1 agonist; CHO RD-HGA16 TAAR1, Fluo-8 calcium fluorescence; scaled: DMSO 0%, maximal phenethylamine 100%; activation, % at 3 µM;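 active = activation above a cutoff set at the run's mean compound activation plus 3 SD, cut at about 39% in these data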
# Ga16 ag counter – counter-screen for TAAR1 agonists: nonselective agonists in parental cells | shares compounds with TAAR1 agonist | CHO-Ga16 parental, Fluo-8 calcium fluorescence; normalized to maximal ATP response, DMSO zero | activation, % at 3 µM | 2,400 compounds, 50% hits;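 active = activation above the run cutoff, the mean activation over all tested wells plus 3 SD, cut at about 12% in these data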;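 note: 0% = DMSO wells and 100% = maximal ATP response on the peak over basal ratio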
# TAAR1 desensitize – counter-screen for human TAAR1 agonists: agonists that desensitize TAAR1; inhibition, % at 3 µM; AID 651951; shares compounds with TAAR1 agonist; CHO RD-HGA16 hTAAR1, Fluo-8 calcium, beta-PEA response inhibition; 2,400 compounds, 46% hits;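 active = inhibition above the run cutoff, the mean inhibition of all test compounds plus 3 SD, cut at about 49% in these data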;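 note: beta-PEA stimulus applied at its EC80; loss of beta-PEA calcium signal after compound pretreatment read as receptor desensitization; 0% = DMSO with beta-PEA at EC80 and 100% = DMSO alone without agonist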
# Ga16 antag count – nonselective Ga16 antagonist in TAAR1 agonist counter-screen; shares compounds with TAAR1 agonist; CHO-Ga16 ATP-induced calcium, Fluo-8 fluorescence; inhibition, % at 3 µM; 2,400 compounds, 39% hits;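 active = inhibition above the plate's mean compound inhibition plus 3 SD, computed per plate, cut at about 22% in these data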;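 note: 0% = EC80 ATP with DMSO and 100% = DMSO wells without ATP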
# * = called active by the depositor; · = no result given. Most compounds without a hit are left out; they make up all but 3.4% or so of the library.
SMILES,TAAR1 agonist,TAAR1 antag,LANA-H2A inh,TRPML3 agonist,zfTRPN1 agonist,GPR7 antag,TAAR1 ag confirm,Ga16 ag counter,TAAR1 desensitize,Ga16 antag count
COCc1[nH]nc2c1C(c1ccc3c(c1)OCO3)N(c1ccc(OC)cc1)C2=O (centres undefined),0.8,-23.3,·,·,·,·,·,·,·,·
Cc1ccc(C(Sc2ccccc2)C(Cn2cncn2)C(=O)c2ccccc2)cc1 (centres undefined),16.2,7.1,-0.3,-1.0,-0.2,-1.4,·,·,·,·
CCN1C(=O)[C@H]2[C@H]3CN=C(SCc4ccc(C)cc4)N3[C@@](C)(C(=O)OC)[C@H]2C1=O,0.9,4.2,·,·,·,·,·,·,·,·
Cc1cc(C(=O)CN2C(=O)C(=O)N(C3CCCC3)C2=O)c(C)n1CCc1ccc(F)cc1,72.1*,13.3,·,·,·,·,82.0*,2.2,53.8*,15.4
Cc1c(C(=O)NCCc2ccccc2)oc2ccc(S(=O)(=O)N3CCC4(CC3)OCCO4)cc12,93.0*,77.3*,0.3,-0.6,0.7,15.2,91.7*,11.7*,89.0*,36.2*
CCn1cc(C(=O)OCC(=O)c2ccccc2)c(=O)c2ccc(C)nc21,6.5,-8.7,·,0.6,-0.1,-1.7,·,·,·,·
N/C(=N\N=C/c1ccc(F)cc1)N/N=C\c1ccc(F)cc1,70.1*,62.6*,0.7,·,·,20.2,80.6*,4.1,76.8*,2.0
Cc1ccc(S(=O)(=O)Nc2cc(C)c(O)c(Sc3n[nH]c(C)n3)c2)cc1,1.3,-8.1,1.0,·,·,4.2,·,·,·,·
O=[N+]([O-])c1ccc(/C=C/C2=NN(c3ccccc3)C(c3ccco3)C2)cc1 (centres undefined),79.6*,74.7*,-6.4,1.8,6.4,11.9,128.4*,198.2*,89.7*,94.5*
CC(=O)Nc1ccc(S(=O)(=O)N(C)C2CCN(C)CC2)cc1,-0.7,1.6,13.5,·,·,-13.5,·,·,·,·
COc1cc(CN2CCc3ccccc3C2)ccc1O,·,·,-4.9,-0.1,1.9,-0.7,·,-0.5,·,4.2
COc1ccc(C2=CC(=O)N(Nc3ccccc3)C2=O)cc1,33.4,-2.7,-4.3,-0.1,0.6,-3.1,·,·,·,·
O=C(c1ccc2c(=O)n(CCc3ccccc3)c(=O)[nH]c2c1)N1CCN(c2ccccc2)CC1,·,·,3.6,·,·,-25.4,·,·,·,·
O=C(COC(=O)/C=C/c1ccccc1Cl)NC1CCCCCC1,49.2*,52.8*,-0.5,0.1,0.1,-9.7,23.9,5.1,33.2,11.0
OC1OC2COC(c3ccccc3)OC2C(O)C1O (centres undefined),0.6,-11.4,·,·,·,·,·,·,·,·
CC1(C)OC(=O)C2=C(CC(CCc3ccccc3)OC2c2cccc(C(F)(F)F)c2)O1 (centres undefined),-1.1,0.7,·,·,·,·,·,·,·,·
O=c1[nH]nc(-c2ccc[nH]2)[nH]1,0.5,7.2,·,·,·,·,·,·,·,·
CN(C(=O)CN1CCN(c2cc(-c3cccc4oc5ccccc5c34)ncn2)CC1)c1ccccc1,2.7,14.3,·,·,·,·,·,·,·,·
O=c1c2ccccc2nnn1Cc1ccco1,0.8,-9.8,·,·,·,·,·,·,·,·
Cn1c(-c2c(N)n(CCCc3ccccc3)c3nc4ccccc4nc23)nc2ccccc21,·,·,·,-0.3,1.2,-2.8,·,·,·,·
O=C(NS(=O)(=O)c1ccc(NC(=O)C2CCCO2)cc1)c1ccccc1 (centres undefined),3.8,7.5,5.7,1.1,0.8,5.7,·,·,·,·
CC1CN(C(NC(=O)c2ccccc2)C(Cl)(Cl)Cl)CC(C)O1 (centres undefined),46.1*,-9.1,·,-0.4,0.1,7.4,69.7*,3.4,6.6,4.0
Cc1ccccc1S(=O)(=O)N1CCCc2nc(C)c(C)cc21,-0.3,-27.6,·,·,·,·,·,·,·,·
CCOC(=O)C1=NN(C(=O)c2ccc(OC)cc2)C(O)(c2ccc(Cl)cc2)C1 (centres undefined),65.3*,11.1,4.6,-0.5,-0.3,-4.5,80.3*,63.9*,41.0,29.6*
c1ccc(Nc2nc(NCc3ccco3)c3ccccc3n2)cc1,55.6*,41.3,-1.0,3.6,3.6,-8.7,84.4*,8.1,85.3*,29.3*
SMILES,TAAR1 agonist,TAAR1 antag,LANA-H2A inh,TRPML3 agonist,zfTRPN1 agonist,GPR7 antag,TAAR1 ag confirm,Ga16 ag counter,TAAR1 desensitize,Ga16 antag count
COc1cccc(Nc2nc(C(N)c3ccccc3)cs2)n1 (centres undefined),67.5*,24.9,·,·,·,·,65.6*,11.5*,40.6,19.9
COC(=O)c1cc2c(c3c4cc(F)ccc4n(S(=O)(=O)c4cccc(C)c4)c13)C(=O)N(Cc1ccc(C(F)(F)F)cc1)C2,-0.6,-40.7,·,·,·,·,·,·,·,·
COc1cc2[nH]c(C(=O)N3CCc4ccccc4C3)cc2c(OC)c1OC,44.1*,-12.0,-6.2,·,·,-9.2,71.9*,4.7,16.9,7.6
CCN=C1NC(c2ccc(C(F)(F)F)cc2)C(C(=O)OC)=C(C)N1Cc1cccc(C(F)(F)F)c1 (centres undefined),46.4*,44.7,·,·,·,·,53.4*,27.7*,45.4,45.2*
CCN=C1NC(c2ccc(F)cc2)C(C(=O)OC)=C(C)N1Cc1cccc(C(F)(F)F)c1 (centres undefined),91.8*,95.0*,·,·,·,·,70.5*,39.3*,75.9*,57.5*
CC(=O)O[C@@H]1C[C@@]2(C)[C@@H](CC[C@H]2[C@@H](C)/C=C\CC(C)C)C2=C[C@@H](O)[C@@]3(O)C[C@@H](O)[C@H](O)C[C@]3(CO)[C@]21O,116.0*,96.7*,·,·,·,·,29.5,15.8*,22.4,27.8*
CCCCCCn1c(=O)[nH]c2nc3cc(N)c(C)cc3nc2c1=O,118.3*,71.5*,·,14.6*,42.3*,-4.7,105.3*,84.7*,47.6,49.2*
CC(C)[C@H](NC(N)=O)C(=O)Nc1ccc(OCc2ccccc2)cc1,1.2,1.6,0.6,0.6,1.5,-5.2,·,·,·,·
Cc1cc2c(c(=O)o1)[C@@]1(C(=O)N(C)c3c(Br)cccc31)C1=C(CCCC1=O)O2,1.3,-19.6,·,·,·,·,·,·,·,·
Cc1ccc(-c2csc(NC(=O)CCCc3cccs3)n2)cc1,2.7,-20.6,-8.7,1.1,0.1,-5.9,·,·,·,·
CCOc1ccc(C(C)NC(=O)c2ccc3c(c2)NC(=O)C(C)S3)cc1OCC (centres undefined),2.0,-12.9,·,·,·,·,·,·,·,·
Cc1cccc(N2CC(C(=O)OCC(=O)Nc3sccc3C(N)=O)CC2=O)c1C (centres undefined),11.0,32.9,6.5,·,·,·,·,·,·,·
CN(C)CCNC(=O)c1cccc(-c2cnc3c(NC=O)cc(/C=C/c4ccccc4)cn23)c1,2.1,-8.9,·,·,·,·,·,·,·,·
Cc1ccc(NC(=O)CCC(=O)N2CCC(C)CC2)c([N+](=O)[O-])c1,7.1,-20.7,-2.1,·,·,-0.8,·,·,·,·
